According to ChEMBL document CHEMBL4359903, “1,2,4-Oxadiazole derivatives targeting EGFR and c-Met degradation in TKI resistant NSCLC” (Eur J Med Chem, 2019):
Activity calls are given as the source filed them. No cut-off for these calls is given here.

Assays:
MDA-MB-231 = experiment: Antiproliferative activity against human MDA-MB-231 cells assessed as reduction in cell viability incubated for 72 hrs by MTT assay; assay type: functional, cell-based; conditions: MDA-MB-231, 72 h
Summary of the method: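 MTT viability assay after 72 h of drug exposure. Cells seeded at 5000 per well in 10% FBS and left overnight, then treated in 5% FBS. MTT added for 1 h, dye dissolved in DMSO, absorbance read at 570 nm. Viability given relative to vehicle-treated cells.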

[1] = target: Hepatocyte growth factor receptor (Homo sapiens) (UniProt P08581); experiment: Induction of c-MET degradation in human MDA-MB-231 cells assessed as reduction in c-Met expression incubated for 48 hrs by immunoblot analysis; assay type: cell-based
Summary of the method: (§1)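 After 48 h treatment, cells were scraped and lysed in 1% SDS, 50 mM Tris-HCl pH 8.0, 10 mM EDTA with protease and phosphatase inhibitors. Lysates sonicated, protein measured by BCA, equal amounts run on SDS-PAGE and blotted to nitrocellulose. Primary antibodies (EGFR, c-Met, S473-Akt, Akt, GAPDH) used at 1:1000 overnight at 4 °C, HRP secondaries at 1:5000, ECL detection.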

NCI-H1975 [2] = experiment: Antiproliferative activity against human NCI-H1975 cells harbouring EGFR L858R/T790M double mutant assessed as reduction in cell viability incubated for 48 hrs by MTT assay; assay type: functional, cell-based; conditions: NCI-H1975, 48 h
Summary of the method: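 Cells seeded at 5000 per well in 10% FBS and left overnight, then exposed to agent or DMSO in 5% FBS for 48 h. MTT added for 1 h, dye dissolved in DMSO, absorbance read at 570 nm. Viability given as percent of vehicle control. At least three independent experiments, means ± SD.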

A549 = experiment: Antiproliferative activity against wild type human A549 cells assessed as reduction in cell viability incubated for 72 hrs by MTT assay; assay type: functional, cell-based; conditions: A549, 72 h
[3] = Antiproliferative activity against human CL68 cells harbouring EGFR delE746-A750/T790M mutant assessed as reduction in cell viability incubated for 72 hrs by MTT assay; assay type: functional, cell-based
[4] = target: Epidermal growth factor receptor (Homo sapiens) (UniProt P00533); experiment: Induction of EGFR degradation in wild type human A549 cells assessed as reduction in EGFR expression 0.2 to 0.6 uM incubated for 48 hrs by Western blot analysis; assay type: cell-based; summary of the method: as §1
[5] = tested on: Epidermal growth factor receptor (Homo sapiens), P00533 [UNDEFINED MUTATION]; experiment: Induction of EGFR E746-A750 deletion/T790M mutant degradation in human CL68 cells assessed as reduction in EGFR expression at 0.2 to 0.6 uM incubated for 48 hrs by Western blot analysis; assay type: cell-based; summary of the method: as §1
[6] = target: Hepatocyte growth factor receptor (Homo sapiens) (UniProt P08581); experiment: Induction of c-MET degradation in wild type human A549 cells assessed as reduction in c-Met expression at 0.2 to 0.6 uM incubated for 48 hrs by immunoblot analysis; assay type: cell-based; summary of the method: as §1
[7] = target: Hepatocyte growth factor receptor (Homo sapiens) (UniProt P08581); experiment: Induction of c-MET degradation in human PC9 cells harbouring EGFR delE746-A750 assessed as reduction in c-Met expression at 0.2 to 0.6 uM incubated for 48 hrs by Western blot analysis; assay type: cell-based; summary of the method: as §1
[8] = target: Hepatocyte growth factor receptor (Homo sapiens) (UniProt P08581); experiment: Induction of c-MET degradation in human CL68 cells harbouring EGFR delE746-A750/T790M assessed as reduction in c-Met expression at 0.2 to 0.6 uM incubated for 48 hrs by Western blot analysis; assay type: cell-based; summary of the method: as §1
[9] = target: Epidermal growth factor receptor (Homo sapiens) (UniProt P00533); experiment: Inhibition of EGFR in wild type human A549 cells assessed as reduction in Akt phosphorylation at 0.2 to 0.6 uM incubated for 48 hrs by Western blot analysis; assay type: cell-based; summary of the method: as §1
[10] = tested on: Epidermal growth factor receptor (Homo sapiens), P00533 [UNDEFINED MUTATION]; experiment: Induction of EGFR E746-A750 deletion/T790M mutant degradation in human CL68 cells assessed as Akt phosphorylation at 0.4 to 0.8 uM incubated for 48 hrs by Western blot analysis; assay type: cell-based; summary of the method: as §1
[11] = target: Hepatocyte growth factor receptor (Homo sapiens) (UniProt P08581); experiment: Effect on c-MET degradation in wild type human A549 cells assessed as reduction in c-Met mRNA expression at 0.2 to 0.6 uM incubated for 48 hrs by RT-PCR analysis; assay type: cell-based
Summary of the method: (§2)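 Total RNA extracted with TRIzol from H1975 and A549 cells treated at 0.2–0.6 µM. EGFR and c-Met mRNA assessed by RT-PCR.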

[12] = tested on: Epidermal growth factor receptor (Homo sapiens), P00533 [L858R,T790M]; experiment: Induction of EGFR L858R/T790M double mutant degradation in human NCI-H1975 cells assessed as change in EGFR expression at 0.2 to 0.6 uM incubated for 48 hrs by RT-PCR analysis; assay type: cell-based; summary of the method: as §2
PC-9 = experiment: Cell cycle arrest in human PC9 cells harbouring EGFR delE746-A750 […] assessed as increase in cells accumulation at G2/M phase at 0.4 to 0.8 uM incubated for 48 hrs by propidium iodide based flow cytometry; assay type: functional
Summary of the method: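 Cells plated at 3 × 10^5 per 6-cm dish and left overnight, then treated for 24 h and 48 h. Pellets fixed in 70% ethanol and stained with 40 µg/ml propidium iodide plus 20 µg/ml RNase A, 30 min on ice in the dark. DNA content read on a FACSCalibur flow cytometer.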

NCI-H1975 [13] = experiment: (§3) Antitumor activity against human NCI-H1975 cells harbouring EGFR L858R/T790M double mutant xenografted in athymic Nude-Foxn1nu BALB/c mouse assessed as tumor growth inhibition at 150 mg/kg, po administered once daily via gavage for 20 days measured twice a week by caliper method relative to control; assay type: functional; conditions: 480 h, read-out: TGI
Summary of the method: (§4)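 Female Balb/c nude mice, 5 weeks old, injected subcutaneously in the right flank with 10^6 H1975 cells in 0.1 ml. Randomized at about 50 mm3, n = 8 per group. Gavaged once daily for 20 days with vehicle (10% DMSO/0.1% Tween 80/0.5% methylcellulose in sterile water) or 50 or 150 mg/kg. Calipers, V = width² × length × 0.52; volume and body weight twice weekly; Student's t-test.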

[14] = Toxicity in athymic Nude-Foxn1nu BALB/c mouse xenografted with human NCI-H1975 cells harbouring EGFR L858R/T790M double mutant assessed as body weight loss at 50 to 150 mg/kg, po administered once daily via gavage for 20 days measured twice a week; assay type: organism-based; conditions: in vivo, 480 h; summary of the method: as §4
NCI-H1975 [15] = experiment: Antitumor activity against human NCI-H1975 cells harbouring EGFR L858R/T790M double mutant xenografted in athymic Nude-Foxn1nu BALB/c mouse assessed as reduction in c-Met expression in tumor lysates administered once daily via oral gavage for 20 days measured on day 20 by Western blot analysis; assay type: functional; conditions: Neoplasm, Lysate
Summary of the method: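 H1975 xenografts in nude mice gavaged daily for 20 days with vehicle, 50 or 150 mg/kg. At study end mice were killed by CO2, and tumor lysates from four representative tumors per group were immunoblotted for EGFR and c-Met. Band intensities quantified by densitometry.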

NCI-H1975 [16] = experiment: as §3, with “50” for “150”, “days in presence of gefitinib” for “days”; assay type: functional; conditions: 480 h, read-out: TGI
Summary of the method: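 H1975 subcutaneous xenografts in female nude mice, randomized at about 50 mm3, n = 8 per group. Four arms gavaged once daily for 20 days: vehicle, gefitinib 50 mg/kg, test agent 50 mg/kg, or both at 50 mg/kg each. Tumor volume by calipers (width² × length × 0.52), measured twice weekly.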

Sequence of Hepatocyte growth factor receptor (Homo sapiens) (P08581 whole entry): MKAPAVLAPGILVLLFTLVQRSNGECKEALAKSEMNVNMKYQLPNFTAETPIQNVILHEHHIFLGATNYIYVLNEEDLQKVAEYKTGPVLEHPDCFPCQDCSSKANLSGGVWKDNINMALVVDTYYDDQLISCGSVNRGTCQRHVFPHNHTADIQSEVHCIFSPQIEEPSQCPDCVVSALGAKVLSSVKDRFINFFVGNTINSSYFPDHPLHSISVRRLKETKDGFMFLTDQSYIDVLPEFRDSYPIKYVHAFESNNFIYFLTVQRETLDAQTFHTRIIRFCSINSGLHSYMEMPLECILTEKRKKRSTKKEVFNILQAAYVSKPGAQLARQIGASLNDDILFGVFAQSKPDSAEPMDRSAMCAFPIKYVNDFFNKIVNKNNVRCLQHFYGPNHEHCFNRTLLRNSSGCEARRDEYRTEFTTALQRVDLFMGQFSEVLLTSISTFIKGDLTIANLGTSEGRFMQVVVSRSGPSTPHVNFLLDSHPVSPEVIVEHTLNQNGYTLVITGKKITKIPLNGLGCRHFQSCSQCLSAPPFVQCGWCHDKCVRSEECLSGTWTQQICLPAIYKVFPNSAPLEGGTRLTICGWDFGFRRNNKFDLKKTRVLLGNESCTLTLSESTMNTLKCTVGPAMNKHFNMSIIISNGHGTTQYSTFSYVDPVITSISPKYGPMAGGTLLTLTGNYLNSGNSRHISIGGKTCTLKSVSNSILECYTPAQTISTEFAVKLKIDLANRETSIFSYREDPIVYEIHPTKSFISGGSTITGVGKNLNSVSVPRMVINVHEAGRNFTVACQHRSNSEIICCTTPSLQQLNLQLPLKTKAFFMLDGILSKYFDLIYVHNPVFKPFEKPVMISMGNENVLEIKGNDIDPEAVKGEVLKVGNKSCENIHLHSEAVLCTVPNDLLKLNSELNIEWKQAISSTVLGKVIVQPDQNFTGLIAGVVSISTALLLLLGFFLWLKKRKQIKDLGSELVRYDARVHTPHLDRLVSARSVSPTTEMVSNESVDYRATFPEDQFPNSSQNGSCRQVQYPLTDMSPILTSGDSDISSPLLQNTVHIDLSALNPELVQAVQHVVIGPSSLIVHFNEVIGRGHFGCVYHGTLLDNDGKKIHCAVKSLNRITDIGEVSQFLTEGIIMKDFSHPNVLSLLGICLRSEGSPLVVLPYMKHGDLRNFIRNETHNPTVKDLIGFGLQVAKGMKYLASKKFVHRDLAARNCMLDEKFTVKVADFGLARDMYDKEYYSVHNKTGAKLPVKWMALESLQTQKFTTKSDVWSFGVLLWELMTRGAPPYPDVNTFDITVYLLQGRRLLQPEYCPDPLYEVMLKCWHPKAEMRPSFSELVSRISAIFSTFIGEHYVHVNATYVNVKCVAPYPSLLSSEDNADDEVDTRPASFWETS

IC50 (MDA-MB-231): 200 nM
Activity [1]: Active
IC50 (NCI-H1975 [2]): 300 nM
IC50 (A549): 200 nM
Activity [4]: Active
Activity [5]: Active
Activity [6]: Active
Activity [7]: Active
Activity [8]: Active
Activity [9]: Active
Activity [10]: inactive
Activity [11]: inactive
Activity [12]: inactive
SMILES: O=C(Nc1cccc(-c2nc(-c3ccc(NC(=O)c4cccnc4)cc3Cl)no2)c1)Nc1ccc(NC(=O)C2CC2)c(C(F)(F)F)c1
IC50 [3]: 400 nM
Activity (PC-9): Active
inhibition in vivo at 150 mg/kg (NCI-H1975 [13]): 60%
Activity [14]: Non-Toxic
Activity (NCI-H1975 [15]): Dose-dependent effect
inhibition in vivo at 50 mg/kg (NCI-H1975 [16]): 72%
